For 10 molecules, IC50 results are on record in ChEMBL document CHEMBL1128420, “Novel steroidal inhibitors of human cytochrome P45017 alpha (17 alpha-hydroxylase-C17,20-lyase): potential agents for the treatment of prostatic cancer” (J Med Chem, 1995).

Experiment [1] deals with T1, Steroid 17-alpha-hydroxylase/17,20 lyase (Homo sapiens, UniProt P05093).
T1 sequence (P05093 whole entry): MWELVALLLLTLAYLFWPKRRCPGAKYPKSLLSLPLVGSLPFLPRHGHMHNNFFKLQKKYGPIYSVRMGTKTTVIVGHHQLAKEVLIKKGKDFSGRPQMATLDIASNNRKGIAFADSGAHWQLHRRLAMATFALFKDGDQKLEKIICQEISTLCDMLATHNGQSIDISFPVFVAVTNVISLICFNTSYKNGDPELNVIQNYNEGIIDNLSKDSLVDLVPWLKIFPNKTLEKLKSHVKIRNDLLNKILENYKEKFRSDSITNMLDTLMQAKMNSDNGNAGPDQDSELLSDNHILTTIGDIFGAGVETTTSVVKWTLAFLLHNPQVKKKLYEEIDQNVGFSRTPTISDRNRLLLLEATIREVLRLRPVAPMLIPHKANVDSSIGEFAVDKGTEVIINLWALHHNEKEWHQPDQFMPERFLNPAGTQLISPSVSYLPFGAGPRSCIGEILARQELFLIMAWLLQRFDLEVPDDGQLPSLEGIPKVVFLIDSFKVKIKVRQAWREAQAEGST
As to the kind of experiment: Ability to inhibit the C17,20-lyase enzyme by 50% using 17-alpha-hydroxyprogesterone as substrate.

The target of experiment [2] is T1, Steroid 17-alpha-hydroxylase/17,20 lyase. As to the kind of experiment: Ability to inhibit the Steroid 17-alpha-hydroxylase/17,20 lyase enzyme by 50%.
Another experiment addresses T2, Aromatase (Homo sapiens, UniProt P11511).
T2 sequence (P11511 whole entry): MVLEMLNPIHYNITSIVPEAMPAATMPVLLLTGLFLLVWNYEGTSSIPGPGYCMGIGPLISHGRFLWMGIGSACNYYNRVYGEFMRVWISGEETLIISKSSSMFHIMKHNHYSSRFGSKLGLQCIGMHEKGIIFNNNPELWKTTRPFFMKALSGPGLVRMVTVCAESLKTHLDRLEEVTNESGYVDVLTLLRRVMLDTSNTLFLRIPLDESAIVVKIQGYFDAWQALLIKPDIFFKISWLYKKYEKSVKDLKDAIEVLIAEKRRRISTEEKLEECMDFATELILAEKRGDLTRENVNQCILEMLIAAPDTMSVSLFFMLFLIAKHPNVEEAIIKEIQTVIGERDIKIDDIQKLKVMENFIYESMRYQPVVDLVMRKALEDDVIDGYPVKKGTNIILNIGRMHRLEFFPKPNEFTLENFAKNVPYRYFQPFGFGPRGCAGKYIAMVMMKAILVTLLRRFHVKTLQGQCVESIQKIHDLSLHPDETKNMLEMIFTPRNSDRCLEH
As to the kind of experiment: Inhibition of Cytochrome P450 19A1. In short, it runs like this: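 Aromatase from the microsomal fraction of human placenta.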

Experiment [3] in a line: Inhibition of Steroid 5-alpha-reductase. On the set-up: species or system Homo sapiens. In outline:
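Testosterone 5α-reductase from human benign prostatic tissue.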

What is called IC50 is the concentration at which inhibition is half-maximal. A lower IC50 goes with higher potency. With `C[C@]12CC[C@H](O)CC1=CC[C@@H]1[C@@H]2CC[C@]2(C)C(c3ccncc3)=CC[C@@H]12`, the figures for the IC50 (in experiment [1]; in experiment [2]; against Aromatase) were 1 µM, 4 µM and greater than 20 µM, respectively.
The matching figures for `C[C@]12CC[C@H](O)CC1=CC[C@@H]1[C@@H]2CC[C@]2(C)C(c3ccccn3)=CC[C@@H]12`: 0.076 µM, 0.27 µM and greater than 20 µM.
Consider `C[C@]12CCC(=O)C=C1CCC1C2C(=O)C[C@]2(C)C(c3cccnc3)=CCC12` (some centres not stated), for which the IC50 in experiment [1] was found to be 0.0029 µM; in experiment [2], 0.013 µM.
Regarding `C[C@]12CCC(=O)C=C1CCC1C2CC[C@]2(C)C(c3cccnc3)=CCC12` (some centres not stated), the IC50 in experiment [3] came out at 10 µM; against Aromatase, 1.8 µM.
For the molecule `C[C@]12CCC(Oc3c(F)c(F)c(C(F)(F)F)c(F)c3F)=CC1=CCC1C2CC[C@]2(C)C(c3cccnc3)=CCC12` (some centres not stated), the IC50 in experiment [1] and in experiment [2] was greater than 10 µM in each case.
With `C[C@]12CCC(O)CC1=CCC1C2CC[C@]2(C)C(Cc3ccccn3)=CCC12` (some centres not stated), the IC50 in experiment [1] and in experiment [2] was greater than 10 µM in each case.
Regarding `C[C@]12CC[C@H](O)CC1=CCC1C2CC[C@@]2(C)C1CC[C@@H]2c1cccnc1` (some centres not stated), the IC50 worked out at 0.023 µM in experiment [1] and 0.047 µM in experiment [2].
`C[C@]12CCC3C(CC[C@H]4CC(=O)CC[C@]34C)C1CC=C2c1cccnc1` (some centres not stated): the IC50 is 0.003 µM in experiment [1] and 0.0047 µM in experiment [2].
`C[C@]12CCC3C(CC=C4C[C@@H](O)CC[C@@]43C)C1CCC2c1ccncc1` (single isomer, unassigned): the concentration for half-maximal inhibition (IC50) worked out at 0.053 µM in experiment [1] and 0.16 µM in experiment [2].
With `C[C@]12CC[C@H](O)CC1=CC[C@@H]1[C@@H]2CC[C@]2(C)C(c3cccnc3)=CC[C@@H]12` [ABIRATERONE], the IC50 in experiment [3] was greater than 50 µM; on Aromatase, greater than 20 µM.
